# Results from different studies.
# Protocols differ between the studies behind these lines.
# CYP2D6: Cytochrome P450 2D6 (CYP2D6, Homo sapiens, UniProt P10635)
# Dihydroorotate dehydrogenase (quinone), mitochondrial: Dihydroorotate dehydrogenase (quinone), mitochondrial (Rattus norvegicus, UniProt Q63707)
target,assay,system,conditions,endpoint,result,SMILES
CYP2D6,"enzyme activity, inhibitor","human, liver microsomes",,Ki,26.4 µM,C=C(F)C(=O)N1CCN(c2nc(OC[C@@H]3CCCN3C)nc3c2CCN(c2cccc4cccc(Cl)c24)C3)C[C@@H]1CC#N
CYP2D6,"enzyme activity, inhibitor","human, liver microsomes",pH 7.4,Ki,8.66 µM,COc1cc(O)c2c(c1)C(=O)c1cc(C)cc(O)c1C2=O
"Calmodulin-domain protein kinase 1, putative (Cryptosporidium parvum, UniProt A3FQ16)","enzyme activity, inhibitor",,,IC50,> 1 µM,Cc1ccc(C(=O)Nc2ccc(CN3CCN(C)CC3)c(C(F)(F)F)c2)cc1C#Cc1cnc2cccnn12
"Prolyl endopeptidase (PREP, Homo sapiens, UniProt P48147)","enzyme activity, inhibitor, fluorescence",,,IC50,14 µM,Cc1nn(CCc2ccccc2)c2ncc(C(=O)NCc3cccnc3)c(Cl)c12
"Dihydroorotate dehydrogenase (quinone), mitochondrial","enzyme activity, inhibitor, absorbance",,,IC50,6.2 µM,Cn1nc2c(=O)n(C3CC3)ncc2c1[C@](N)(c1ccc(C(F)(F)F)c(Cl)c1)C1CC1
"DDB1- and CUL4-associated factor 1 (DCAF1, Homo sapiens, UniProt Q9Y4B6)","binding, SPR",,,Kd,0.0152 µM,C[C@@H]1CN(c2ccc(-c3cc(C(=O)NCCCNC(=O)/C=C/c4[nH]cc(C(=O)N[C@@H](CC(N)=O)c5ccc(F)c(Cl)c5)c4-c4ccc(Cl)cc4F)ccc3F)cc2NC(=O)c2c[nH]c(=O)cc2C(F)(F)F)C[C@H](C)N1C
"Dihydroorotate dehydrogenase (quinone), mitochondrial","enzyme activity, inhibitor, absorbance",,,IC50,> 30 µM,Cn1nc2c(=O)n(C3CC3)ncc2c1[C@](O)(c1cnc(C(F)(F)F)c(Cl)c1)C(F)(F)F
"Ubiquitin carboxyl-terminal hydrolase 7 (USP7, Homo sapiens, UniProt Q93009)","binding, SPR",,,Kd,0.0001 µM,O=C1CCC(=O)N1Cc1cc2nccc(-c3cc(Cl)cc4c3N([C@@H]3CNC5(CCC5)C3)CCC4)c2s1
"Alpha-1B adrenergic receptor (ADRA1B, Homo sapiens, UniProt P35368)",ligand displacement in cells,,,Ki,0.155 µM,Cc1ccc2[nH]c(=O)c(CNC3CCCCC3)cc2c1
"Sodium-dependent neutral amino acid transporter B(0)AT1 (SLC6A19, Homo sapiens, UniProt Q695T7)","transporter uptake, inhibitor, radiometric",,,IC50,0.84 µM,CCNC(=O)/C=C/c1cccc(Br)c1
"Dihydroorotate dehydrogenase (quinone), mitochondrial","enzyme activity, inhibitor, absorbance",,,IC50,16 µM,Cn1nc2c(=O)n(C3CC3)ccc2c1[C@](O)(c1cnc(C(F)(F)F)c(Cl)c1)C(F)(F)F
"Histone deacetylase 3 (HDAC3, Homo sapiens, UniProt O15379)","enzyme activity, inhibitor",,,IC50,0.716 µM,Nc1ccccc1NC(=O)c1ccc(CNc2ccc(NC3=C(Cl)C(=O)c4cccnc4C3=O)cc2)cc1
